Five compounds from ChEMBL document CHEMBL2163200, “Synthesis, biological evaluation, and structure-activity relationships of novel substituted N-phenyl ureidobenzenesulfonate derivatives blocking cell cycle progression in S-phase and inducing DNA double-strand breaks” (J Med Chem, 2012) can be followed below.

The test system of data set [1] is M21. The data set is described as follows: Induction of DNA damage response in human M21 cells assessed as phosphorylation of H2AX into gammaH2AX at IC50 after 24 hrs by DAPI staining-based immunofluorescence assay. The class given is functional, cell-based. A digest of the protocol:
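M21 cells (1 × 10^5) on fibronectin-coated coverslips, grown 24 h, then exposed to agent for 24 h at 37 °C; 0.5% DMSO control. Fixed with 3.7% formaldehyde and permeabilized with 0.1% saponin/3% BSA. Probed with mouse anti-H2AX pS139 antibody for 2 h at room temperature. Nuclei counterstained with DAPI; nuclear γH2AX foci viewed by epifluorescence microscopy.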

Data set [2] concerns MCF7. Nature of the data set: Cytotoxicity against human MCF7 cells after 48 hrs by SRB assay. The settings on record: MCF7, 48 h. The class given is functional, cell-based. A digest of the protocol:
(§1)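 NCI sulforhodamine B protocol. Cells were grown in high-glucose DMEM with 5% FBS and seeded per well at 4 × 10^3 (HT-29), 3.5 × 10^3 (M21) or 3 × 10^3 (MCF-7), then allowed 24 h to attach. Serial dilutions from 200 μM to 780 nM final were applied in DMSO <0.5% for 48 h. Cells were fixed with cold TCA (10% final) and stained with SRB, with absorbance read at 530–568 nm. Growth inhibition was computed against day-0 plates, giving the 50% inhibitory concentration. At least two experiments in triplicate, CV <10%.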

The subject of data set [3] is Jurkat. The data set is described as follows: Cell cycle arrest in human Jurkat E6-1 cells assessed as accumulation at G0/G1 phase at 6.6 uM after 24 hrs by FACS flow cytometry. The data set is classed as functional. A digest of the protocol: (§2)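 Jurkat E6 cells cultured in RPMI 1640 with 10% FBS at 37 °C, 5% CO2. Compounds serially diluted in medium, starting 50% above the M21 IC50. 4.0 × 10^5 cells were exposed for 24 h. Cells were washed with PBS, chicken red blood cells added as internal standard, and fixed in ice-cold EtOH. After 1 h on ice in PBS with 1 μg/mL DAPI, phase distribution was read by flow cytometry. DMSO-treated cells served as control.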

In data set [4] the test system is M21. The data set is described as follows: Cytotoxicity against human M21 cells after 48 hrs by SRB assay. The class given is functional, cell-based. The settings on record: M21, 48 h. The procedure, abridged: as §1
The subject of data set [5] is Jurkat. The data set is described as follows: Cell cycle arrest in human Jurkat E6-1 cells assessed as accumulation at S phase at 6.6 uM after 24 hrs by FACS flow cytometry. The data set is classed as functional. A digest of the protocol: (§3)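 Jurkat E6 T-lymphoblasts in RPMI 1640 with 10% FBS, 37 °C, 5% CO2. […] Chicken red blood cells were added as internal standard. Cells were fixed in ice-cold EtOH and stained with 1 μg/mL DAPI on ice for 1 h before flow cytometry of phase distribution. Vehicle control was 0.5% DMSO.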

Data set [6] deals with Jurkat. The data set is described as follows: Cell cycle arrest in human Jurkat E6-1 cells assessed as accumulation at G2/M phase at 6.6 uM after 24 hrs by FACS flow cytometry. The data set is classed as functional. A digest of the protocol:
(§4)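 Jurkat E6 cells grown in RPMI 1640 with 10% FBS at 37 °C, 5% CO2. Compounds were serially diluted in medium starting 50% above the M21 IC50. 4.0 × 10^5 cells were exposed for 24 h, then washed and spiked with chicken red blood cells as internal standard. Cells were fixed in ice-cold ethanol, stained with 1 μg/mL DAPI on ice for 1 h, and phase distribution was read by flow cytometry. The control was 0.5% DMSO.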

The subject of data set [7] is Jurkat. Nature of the data set: Cell cycle arrest in human Jurkat E6-1 cells assessed as accumulation at S phase at 17 uM after 24 hrs by FACS flow cytometry. The class given is functional. The procedure, abridged:
as §4

In data set [8] the test system is Jurkat. The data set is described as follows: Cell cycle arrest in human Jurkat E6-1 cells assessed as accumulation at G2/M phase at 17 uM after 24 hrs by FACS flow cytometry. The class given is functional. The procedure, abridged:
as §4

Data set [9] relates to Jurkat. The data set is described as follows: Cell cycle arrest in human Jurkat E6-1 cells assessed as accumulation at G0/G1 phase at 17 uM after 24 hrs by FACS flow cytometry. The data set is classed as functional. The procedure, abridged: as §2
For data set [10], the system named is Jurkat. Nature of the data set: Cell cycle arrest in human Jurkat E6-1 cells assessed as accumulation at G0/G1 phase at 4.8 uM after 24 hrs by FACS flow cytometry. The class given is functional. A digest of the protocol:
as §2

The subject of data set [11] is HT-29. Nature of the data set: Cytotoxicity against human HT-29 cells after 48 hrs by SRB assay. The note with it: HT-29, 48 h. The data set is classed as functional, cell-based. The procedure, abridged: as §1
Data set [12] relates to Jurkat. Nature of the data set: Cell cycle arrest in human Jurkat E6-1 cells assessed as accumulation at S phase at 4.8 uM after 24 hrs by FACS flow cytometry. The data set is classed as functional. A digest of the protocol:
as §3

Data set [13] relates to Jurkat. Nature of the data set: Cell cycle arrest in human Jurkat E6-1 cells assessed as accumulation at G2/M phase at 4.8 uM after 24 hrs by FACS flow cytometry. The data set is classed as functional. A digest of the protocol:
as §4

For data set [14], the system named is Jurkat. The data set is described as follows: Cell cycle arrest in human Jurkat E6-1 cells assessed as accumulation at S phase at 0.84 uM after 24 hrs by FACS flow cytometry. The class given is functional. A digest of the protocol: as §4
Data set [15] deals with Jurkat. Nature of the data set: Cell cycle arrest in human Jurkat E6-1 cells assessed as accumulation at G2/M phase at 0.84 uM after 24 hrs by FACS flow cytometry. The data set is classed as functional. A digest of the protocol:
as §2

The test system of data set [16] is Jurkat. The data set is described as follows: Cell cycle arrest in human Jurkat E6-1 cells assessed as accumulation at G0/G1 phase at 0.84 uM after 24 hrs by FACS flow cytometry. The class given is functional. A digest of the protocol:
as §2

Data set [17] in a line: Toxicity in fertilized chicken embryo assessed as mortality rate at 30 ug per egg, iv administered on day 11 measured on day 17 by CAM assay. The note with it: in vivo, read-out: Activity. The data set is classed as organism-based, Gallus gallus. A digest of the protocol:
(§5)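 Fertilized chicken eggs grafted on the CAM with HT-1080 cells (3.5 × 105/egg) received a 100 μL intravenous injection under the CAM on day 11. The drug was diluted in Cremophor EL/99% ethanol/PBS (1/1/14 v/v). Groups held 10–12 eggs and were incubated until day 17, when dead embryos and signs of toxicity were counted per group.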

Data set [18] deals with HT-1080. The data set is described as follows: Antitumor activity against human HT1080 cells xenografted in chicken chorioallantoic membrane assessed as inhibition of tumor growth at 30 ug per egg, iv administered on day 11 measured on day 17 by CAM assay. The class given is functional. A digest of the protocol:
(§6)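 HT-1080 fibrosarcoma cells (3.5 × 105/egg) were applied onto freshly exposed CAM of fertilized chicken eggs. On day 11, drug from a DMSO stock was diluted in Cremophor EL/99% ethanol/PBS (1/1/14 v/v) and 100 μL was injected into a vein under the CAM. Groups of 10–12 eggs were kept to day 17, embryos were euthanized at 4 °C for ≥4 h, and tumor wet weight was recorded.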

Data set [19] concerns HT-1080. Nature of the data set: Antitumor activity against human HT1080 cells xenografted in chicken chorioallantoic membrane assessed as inhibition of tumor growth at 10 ug per egg, iv administered on day 11 measured on day 17 by CAM assay. The class given is functional. The procedure, abridged: as §6
Data set [20] concerns Jurkat. The data set is described as follows: Cell cycle arrest in human Jurkat E6-1 cells assessed as accumulation at G2/M phase at 1.2 uM after 24 hrs by FACS flow cytometry. The class given is functional. The procedure, abridged: as §2
The subject of data set [21] is Jurkat. The data set is described as follows: Cell cycle arrest in human Jurkat E6-1 cells assessed as accumulation at G0/G1 phase at 1.2 uM after 24 hrs by FACS flow cytometry. The data set is classed as functional. The procedure, abridged:
as §2

Data set [22] deals with Jurkat. The data set is described as follows: Cell cycle arrest in human Jurkat E6-1 cells assessed as accumulation at S phase at 1.2 uM after 24 hrs by FACS flow cytometry. The data set is classed as functional. The procedure, abridged:
as §4

Data set [23] can be described thus: Toxicity in fertilized chicken embryo assessed as mortality rate at 10 ug per egg, iv administered on day 11 measured on day 17 CAM assay. The data set is classed as organism-based, Gallus gallus. The note with it: in vivo, read-out: Activity. A digest of the protocol: as §5

pIC50: −log10 of the molar value. The source made the active and inactive calls. The calls are words filed in the database; no cut-off is given here.

`CCCc1ccccc1OS(=O)(=O)c1ccc(NC(=O)NCCCCl)cc1`: the result in data set [1] was Active. Besides, the pIC50 was 4.82 in data set [2] and 4.89 in data set [4]. The Activity in data set [3] is on record as 25%; in data set [5], 67%; in data set [6], 8%.

On to `COc1ccc(OS(=O)(=O)c2ccc(NC(=O)NCCCl)cc2)cc1`, for which the Activity in data set [7] was determined as 42%; in [8], 15%; in [9] it was 43%. Also, the results for the pIC50 in [2] and in data set [4] were 4.57 and 4.74, respectively.

On to `Cc1cccc(OS(=O)(=O)c2ccc(NC(=O)NCCCl)cc2)c1`, for which the Activity in data set [10] is on record as 35%; in data set [12], 52%; in data set [13], 13%. For the same compound, the pIC50 is 4.96 in [11], 4.77 in data set [2] and 5.14 in data set [4].

For `O=C(NCCCl)Nc1ccc(S(=O)(=O)Oc2ccc(O)cc2)cc1`, the pIC50 in data set [11] is 5.82; in data set [2] it was 5.89; in [4], 5.92. Further, the results for the Activity in [14], in [15] and in [16] were 53%, 20% and 27%, respectively. The mortality at 6 days in [17] worked out at 15%. Moreover, in [18], the TGI is 69%.

Take `Cc1ccccc1OS(=O)(=O)c1ccc(NC(=O)NCCCl)cc1`: in [19], the TGI came to 60%. The Activity in data set [20] amounted to 7%; in data set [21], 22%; in data set [22] it was 71%. In addition, the pIC50 in [11] was 5.33; in data set [2], 5.32; in data set [4], 5.55. The outcome in [1] was Active. In addition, the mortality at 6 days in data set [23] stood at 15%.
